According to article PMC9486669 (Veterinary and Animal Science, 2022):
≈ marks a conversion by molar mass, not a printed value. Where “and” joins values, the source holds several entries; their conditions need not be identical. Equal entries are not always repeated. Entries after “also recorded” stand apart in the source; their conditions may differ.

Assays:
[1] = system: FMO; details: sheep liver microsomes, ref Miró et al. 2020b, 2020c; cited from earlier work
[2] = biological target: T1, CYP1A1 (Ovis aries, UniProt P56591); details: sheep liver microsomes, ref Miró et al. 2020b, 2020c; cited from earlier work
T1 sequence (P56591 1-519): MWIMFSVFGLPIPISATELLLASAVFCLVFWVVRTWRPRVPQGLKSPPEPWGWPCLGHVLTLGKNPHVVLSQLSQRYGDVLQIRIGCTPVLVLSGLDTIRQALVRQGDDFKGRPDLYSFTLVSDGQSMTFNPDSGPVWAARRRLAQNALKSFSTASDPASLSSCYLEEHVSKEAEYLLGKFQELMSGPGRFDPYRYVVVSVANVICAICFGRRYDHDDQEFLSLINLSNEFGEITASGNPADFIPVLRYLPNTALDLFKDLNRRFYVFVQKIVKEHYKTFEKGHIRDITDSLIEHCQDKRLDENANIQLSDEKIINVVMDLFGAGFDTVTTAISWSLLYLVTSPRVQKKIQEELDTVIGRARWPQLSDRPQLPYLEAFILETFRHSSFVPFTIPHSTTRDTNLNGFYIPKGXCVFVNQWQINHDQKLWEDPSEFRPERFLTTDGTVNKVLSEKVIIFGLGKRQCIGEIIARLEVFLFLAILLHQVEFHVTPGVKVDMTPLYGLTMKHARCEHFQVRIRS

[3] = system: sheep liver microsomes; details: ref Miró et al. 2020b, 2020c; cited from earlier work
[4] = ref Miró et al., 2020b; cited from earlier work
[5] = system: ruminal incubations; details: ref Miró et al., 2020b; cited from earlier work
[6] = system: gram-positive and negative bacteria; details: ref Nagoor Meeran et al., 2017; cited from earlier work
[7] = system: Rhipicephalus microplus; details: encapsulated in Saccharomyces cerevisiae; ref da Silva Lima et al., 2017; cited from earlier work
[8] = system: FMO; experiment: FMO-dependent metabolism: BZ N-oxidase activity in sheep liver microsomes; type: in vitro ADME
[9] = type: in vivo, Corriedale lambs; details: lambs
[10] = system: Haemonchus contortus; experiment: Fecal egg count reduction in lambs infected with resistant H. contortus; type: in vivo
Outline: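 Corriedale lambs artificially infected with a resistant H. contortus isolate received yeast-encapsulated test compound, 100 mg/kg orally, as four doses every 24 h. Faeces were sampled on days −1, 7 and 14, and epg was counted by modified McMaster (sensitivity 10 epg). FECR was calculated per McKenna from arithmetic mean epg: day −1 (T1) versus days 7 and 14 (T2).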

[11] = GNL plasma levels after yeast-encapsulated GNL in the FEC trial; type: in vivo, Corriedale lambs; details: lambs; yeast-encapsulated GNL 100 mg/kg oral, four doses every 24 h
[12] = system: Caenorhabditis elegans; details: read-out: LC50 (mortality); in vitro; ref Abdel-Rahman et al., 2013; cited from earlier work
[13] = system: Haemonchus contortus; details: in vitro; ref Helal et al., 2020; cited from earlier work
[14] = system: Trichostrongylus axei; details: in vitro; ref Helal et al., 2020; cited from earlier work
[15] = system: Teladorsagia circumcincta; details: in vitro; ref Helal et al., 2020; cited from earlier work
[16] = rats, cited from earlier work
[17] = system: Ancylostoma ceylanicum and Trichuris muris; details: encapsulated monoterpene, in vitro; ref Mirza et al., 2020; cited from earlier work

SMILES: Cc1ccc(C(C)C)c(O)c1 [TML, thymol]
- effect on FMO-dependent metabolism [1]: inhibited
- effect on CYP1A1-dependent metabolism [2]: inhibited
- effect on S-oxygenation of ABZ [3]: delayed
- effect on systemic exposure of ABZ metabolites [4]: did not improve
- effect on formation of ABZ from ABZSO [5]: completely abolish
- MIC [6]: 150 µg/mL (≈ 999 µM)

SMILES: Cc1ccc(C(C)C)cc1O [carvacrol]
- decrease of LC50 after encapsulation compared to non-encapsulated [7]: 2.5 fold

SMILES: CC(C)=CCC/C(C)=C/CO [GNL, 3,7-dimethylocta-trans-2,6-dien-1-ol]
- BZ N-oxidase activity, lower compared to absence of GNL ([8]; 0.2 mM GNL): 65.5 ± 13.6%
- BZ N-oxidase activity (FMO pathway), lower compared to absence of GNL ([8]; 2 mM GNL): 84.5 ± 4.84% and 84.5%
- mean GNL plasma concentration expressed ([9]; 1 h after second oral dose of GNL 100 mg/kg): 0.02 mM
- mean GNL plasma concentration ([9]; 1 h after second oral dose of GNL 100 mg/kg (emulsion)): 3.04 ± 1.33 µg/mL and 3.04 µg/mL
- effect on fecal egg counts ([10]; 7 and 14 days after first dose, four doses of GNL): did not significantly decrease
- FECR (fecal egg count reduction), in vivo efficacy ([10]; day 14, lambs, GNL 100 mg/kg oral x 4, 95% LCL-UCL 0-82.3): 40.5%
- time of GNL detection in plasma [11]: detected in plasma only at 1 h post-treatment; also recorded: detected in plasma only at 1 h post-administration
- LC50 [12]: 14 µg/mL (≈ 90.8 µM)
- reduction of larval motility [13]: 82%
- reduction of larval motility [14]: 90%
- reduction of larval motility [15]: 94%
- elimination half-life ([16]; intravenous infusion of 12.5 mg, ref Pavan et al. (2018)): about 12 min
- time at which Cmax in the bloodstream was achieved ([16]; oral administration, ref Pavan et al., 2018): 30 min
- classification of action [17]: fast acting at a moderately high dose
